The results in this text go back to ChEMBL document CHEMBL1127538, “Anti-HIV michellamines from Ancistrocladus korupensis” (J Med Chem, 1994).

What all share (type): functional, cell-based
For experiment [1], the system named is CEM-SS. Briefly: Anticytopathic activity was measured against HIV-2(CBL-20 strain) in CEM-SS human lymphoblastoid target cells. The procedure, abridged: (§1)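 Cell lines in RPMI 1640 without phenol red, with 5% fetal bovine serum, 2 mM L-glutamine and 50 µg/mL gentamicin, at 37 °C and 5% CO2. Seeded at 5 × 10^5 cells/well and infected with pretitered virus at MOI 0.01-0.05, chosen for complete cell killing by day 6. Half-log aqueous dilutions of acetate salts tested in triplicate. XTT formazan read after 6 days; EC50 is 50% inhibition of virus-induced killing.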

Experiment [2] deals with CEM-SS. Briefly: Anticytopathic activity was measured against HIV-1(RF strain) in CEM-SS human lymphoblastoid target cells. The procedure, abridged:
as §1
(In general: Protection from cytopathic effect is a common read-out in antiviral testing.)

In experiment [3] the test system is C-344 cell line. The experiment can be described thus: Anti -HIV activity was measured against C-344/HIV-1(RF). The note with it: Homo sapiens. The procedure, abridged:
as §1

Experiment [4] concerns LDV-7 cell line. Briefly: Cytotoxicity was measured against LDV-7/HIV-1(RF). As to conditions: Homo sapiens. In a few lines:
(§2)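 Cytotoxicity was measured in cells-plus-drug control wells run alongside the antiviral assay. Serial half-log dilutions of acetate salts were tested in triplicate. After 6 days at 37 °C, viability was read spectrophotometrically by XTT reduction to soluble formazan. IC50 is the concentration giving a 50% decrease in viable cell number.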

For experiment [5], the system named is MT2. The experiment can be described thus: Anti -HIV activity was measured against MT-2/HIV-1(RF). The note with it: Homo sapiens. In a few lines: (§3)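 MT-2 cells (RPMI 1640 without phenol red, 5% FBS, 2 mM L-glutamine, 50 µg/mL gentamicin; 37 °C, 5% CO2) seeded at 5 × 10^5 cells/well and infected at an MOI pretitered for complete cell killing by day 6 (MOI 0.01-0.05). Serial half-log aqueous dilutions of acetate salt added in triplicate. After 6 days at 37 °C, viability read by XTT formazan. EC50 = 50% inhibition of virus-induced killing.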

Experiment [6] concerns MT2. Briefly: Anti-HIV activity was measured against drug resistant HIV-1 A17 in MT-2 cells. As to conditions: Homo sapiens. The procedure, abridged:
as §3

Experiment [7] concerns PBL. Briefly: Anti -HIV activity was measured against PBLs/HIV-1 (WEJO). The note with it: Homo sapiens. The procedure, abridged: (§4)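 Lymphocytes and macrophages were isolated fresh from donor whole blood by Ficoll-Hypaque centrifugation. They were infected at an MOI giving maximal virus production by day 6 and treated with half-log dilutions of acetate salts in triplicate. After 6 days at 37 °C, RT activity or p24 core protein was quantified in cell-free supernatants. EC50 is 50% inhibition of virus production.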

For experiment [8], the system named is CEM-SS. The experiment can be described thus: Anti-HIV activity was measured against HIV-1 Lymphotropic 205 clinical isolates in CEM-SS cells. As to conditions: Homo sapiens. In a few lines:
as §1

Experiment [9] has as its system CEM-SS. Briefly: Anti-HIV activity was measured against HIV-1 Lymphotropic G clinical isolates in CEM-SS cells. The note with it: Homo sapiens. The procedure, abridged: as §1
The test system of experiment [10] is LDV-7 cell line. Briefly: Anti -HIV activity was measured against LDV-7/HIV-1(RF). The note with it: Homo sapiens. The procedure, abridged: as §1
Experiment [11] deals with CEM-SS. The experiment can be described thus: Anti -HIV activity was measured against CEM-SS/HIV-1 (NIH-DZ). The note with it: Homo sapiens. The procedure, abridged: as §1
For experiment [12], the system named is CEM-SS. The experiment can be described thus: Anti-HIV activity was measured against HIV-1 Promonocytropic MN clinical isolates in CEM-SS cells. The note with it: Homo sapiens. The procedure, abridged:
as §1

In experiment [13] the test system is CCRF-CEM. The experiment can be described thus: Anti -HIV activity was measured against 174*CEM/HIV-1(IIIB). The note with it: Homo sapiens. The procedure, abridged:
as §1

Experiment [14] deals with CEM-SS. The experiment can be described thus: Cytotoxicity was measured against CEM-SS/HIV-1 (RF). As to conditions: Homo sapiens. In a few lines: as §2
Experiment [15] relates to C8166. Briefly: Cytotoxicity was measured against C8166/HIV-1(RF). As to conditions: Homo sapiens. In a few lines: as §2
For experiment [16], the system named is PBL. The experiment can be described thus: Cytotoxicity was measured against PBLs/HIV-1 (WEJO). The note with it: Homo sapiens.
Experiment [17] has as its system C8166. The experiment can be described thus: Anti -HIV activity was measured against C8166/HIV-1(RF). As to conditions: Homo sapiens. The procedure, abridged:
as §1

For experiment [18], the system named is CEM-SS. The experiment can be described thus: Anti-HIV activity was measured against HIV-1 Lymphotropic PM16 clinical isolates in CEM-SS cells. As to conditions: Homo sapiens. In a few lines: as §1
In experiment [19] the test system is CEM-SS. The experiment can be described thus: Anti-HIV activity was measured against HIV-2 CBL-20 laboratory strains in CEM-SS cells. As to conditions: Homo sapiens. In a few lines:
as §1

Experiment [20] has as its system CEM-SS. The experiment can be described thus: Anti-HIV activity was measured against HIV-1 Promonocytropic SKI clinical isolates in CEM-SS cells. As to conditions: Homo sapiens. The procedure, abridged:
as §1

Experiment [21] relates to MT2. The experiment can be described thus: Cytotoxicity was measured against MT-2/HIV-1(RF). The note with it: Homo sapiens. The procedure, abridged: as §2
In experiment [22] the test system is CEM-SS. Briefly: Anti-HIV activity was measured against HIV-1 Promonocytropic TPI clinical isolates in CEM-SS cells. As to conditions: Homo sapiens. The procedure, abridged:
as §1

For experiment [23], the system named is CEM-SS. The experiment can be described thus: Anti-HIV activity was measured against HIV-1,IIIB laboratory strains in CEM-SS cells. As to conditions: Homo sapiens. In a few lines:
as §1

The test system of experiment [24] is MT2. The experiment can be described thus: Cytotoxicity was measured against MT-2/HIV-2(NIH-DZ). The note with it: Homo sapiens. The procedure, abridged:
as §2

The test system of experiment [25] is PMC. Briefly: Anti -HIV activity was measured against PMCs/HIV-1(Ba-L). The note with it: Homo sapiens. The procedure, abridged: as §4
Experiment [26] deals with CEM-SS. Briefly: Anti-HIV activity was measured against HIV-1,RF laboratory strains in CEM-SS cells. As to conditions: Homo sapiens. In a few lines:
as §1

For experiment [27], the system named is CEM-SS. The experiment can be described thus: Anti-HIV activity was measured against HIV-2 NIH-DZ strain laboratory strains in CEM-SS cells. The note with it: Homo sapiens. The procedure, abridged: as §1
Experiment [28] relates to CEM-SS. Briefly: Anti-HIV activity was measured against HIV-2 ROD strain laboratory strains in CEM-SS cells. As to conditions: Homo sapiens. The procedure, abridged: as §1
The test system of experiment [29] is CEM-SS. The experiment can be described thus: Anti-HIV activity was measured against HIV-1,LAV laboratory strains in CEM-SS cells. The note with it: Homo sapiens. The procedure, abridged:
as §1

Experiment [30] deals with MT2. Briefly: Anti-HIV activity was measured against drug resistant HIV-1 G9106 in MT-2 cells. As to conditions: Homo sapiens. In a few lines: as §3
The subject of experiment [31] is C-344 cell line. The experiment can be described thus: Cytotoxicity was measured against C-344/HIV-1(RF). The note with it: Homo sapiens. The procedure, abridged: as §2
The subject of experiment [32] is CEM-SS. Briefly: Cytotoxicity was measured against CEM-SS/HIV-1 (NIH-DZ). As to conditions: Homo sapiens. In a few lines:
as §2

The subject of experiment [33] is CEM-SS. Briefly: Anti -HIV activity was measured against CEM-SS/HIV-1 (RF). As to conditions: Homo sapiens. The procedure, abridged:
as §1

Experiment [34] has as its system CEM-SS. Briefly: Anti-HIV activity was measured against HIV-1 Promonocytropic 214 clinical isolates in CEM-SS cells. As to conditions: Homo sapiens. The procedure, abridged: as §1
In experiment [35] the test system is AA5. The experiment can be described thus: Cytotoxicity was measured against AA5/HIV-1(IIIB). The note with it: Homo sapiens. In a few lines:
as §2

Experiment [36] concerns CEM-SS. Briefly: Anti-HIV activity was measured against HIV-1 Lymphotropic MCK clinical isolates in CEM-SS cells. As to conditions: Homo sapiens. The procedure, abridged: as §1
For experiment [37], the system named is AA5. The experiment can be described thus: Anti -HIV activity was measured against AA5/HIV-1(IIIB). The note with it: Homo sapiens. The procedure, abridged:
as §1

The test system of experiment [38] is CEM-SS. Briefly: Anti-HIV activity was measured against HIV-2 MS laboratory strains in CEM-SS cells. As to conditions: Homo sapiens. In a few lines: as §1
For experiment [39], the system named is PMC. The experiment can be described thus: Cytotoxicity was measured against PMCs/HIV-1(Ba-L). The note with it: Homo sapiens.
For experiment [40], the system named is MT2. The experiment can be described thus: Anti -HIV activity was measured against MT-2/HIV-2(NIH-DZ). The note with it: Homo sapiens. The procedure, abridged: as §3
In experiment [41] the test system is CCRF-CEM. Briefly: Cytotoxicity was measured against 174*CEM/HIV-1(IIIB). The note with it: Homo sapiens. In a few lines:
as §2

Some results are limits rather than exact numbers.

Turning to `COc1cc(C)cc2c(-c3c(O)cc(O)c4c3C[C@@H](C)N[C@@H]4C)cc(-c3cc(-c4c(O)cc(O)c5c4C[C@@H](C)N[C@@H]5C)c4cc(C)cc(OC)c4c3O)c(O)c12` (stereo in doubt; form 1) [MICHELLAMINE A], the EC50 (as a rule, the concentration needed to bring the measured effect to its halfway point) in [1] turned out to be 10 µM; in experiment [2] (Homo sapiens, CEM-SS), 10 µM.

For `COc1cc(C)cc2c(-c3c(O)cc(O)c4c3C[C@@H](C)N[C@@H]4C)cc(-c3cc(-c4c(O)cc(O)c5c4C[C@@H](C)N[C@@H]5C)c4cc(C)cc(OC)c4c3O)c(O)c12` (stereo in doubt; form 2) [MICHELLAMINE A], the EC50 in experiment [2] (cem-ss) was 13 µM.

Regarding `COc1cc(C)cc2c(-c3c(O)cc(O)c4c3C[C@@H](C)N[C@@H]4C)cc(-c3cc(-c4c(O)cc(O)c5c4C[C@@H](C)N[C@@H]5C)c4cc(C)cc(OC)c4c3O)c(O)c12` (stereo in doubt; form 3) [MICHELLAMINE A], the EC50 came to 39 µM in experiment [3]; 40 µM in experiment [5]; 9 µM in [6]; 5 µM in experiment [7]; 11 µM in experiment [8]; 3 µM in experiment [9]. In addition, the EC50 was determined as 13 µM in experiment [10]; 1 µM in [11]; 13 µM in experiment [12]; 23 µM in [13]; 88 µM in experiment [17]; 12 µM in experiment [18]. The EC50 in experiment [19] is 2 µM; in experiment [20], 12 µM; in [22], 6 µM; in experiment [23], 1 µM; in experiment [25], 10 µM; in experiment [26], 12 µM. Moreover, the concentration for a half-maximal effect (EC50) amounted to 5 µM in experiment [27]; 2 µM in experiment [1]; 18 µM in [28]; 4 µM in experiment [29]; 5 µM in experiment [30]; 13 µM in [33]. Besides, the EC50 was determined as 10 µM in experiment [34]; 3 µM in experiment [36]; 33 µM in experiment [37]; 7 µM in experiment [38]; 6 µM in [40]. The IC50 (as a rule, the point on the concentration scale where inhibition reaches its midpoint) in [4] is 100 µM; in experiment [14], 120 µM; in [15], more than 240 µM; in experiment [16], more than 240 µM; in experiment [21], 200 µM; in experiment [24], 100 µM. For the same compound, the IC50 in experiment [31] is 160 µM; in experiment [32], 42 µM; in experiment [35], more than 125 µM; in experiment [39], more than 240 µM; in experiment [41], more than 125 µM.
